Source: PubChem BioAssay
STAT3 activator = STAT3 signaling activation. activation (% of control), % at 5.6 µM. AID 871. hit rate 0.91% among 190,000. U3A cells, IL-6 STAT3-luciferase reporter, luminescence; 100% = signal with IL-6 EC80 alone;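 active means activation above the screen-wide mean of compound activation plus 3 SD, cut at about 130% in these data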;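 further: 0% = background luminescence of wells with medium and substrate only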
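Test system: human U3A cells carrying STAT3-luciferase construct; control set: IL-6-only wells as 100% reference; timing: compound pre-incubation 1 h before IL-6, then 6 h stimulation at 37 °C; also added: IL-6 stimulus at 33 ng/mL final; evaluation: % activation versus median of IL-6-stimulated wells; detection: reporter luminescence signal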
STAT1 act = STAT1 signaling activation. AID 932. NIH 3T3 STAT1-luciferase reporter, IFN-gamma, luminescence; 100% = IFN-gamma alone, no compound. hit rate 2.6% among 200,000. activation (% of control), % at 5.5 µM;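 active means activation above the screen-wide mean activation plus 3 SD, cut at about 130% in these data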;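 further: raw ratio to IFN-gamma control signal so 100% means no change and 0% no light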
STAT1 blocker = reduces IFN-gamma driven STAT1 reporter signal | NIH 3T3 STAT1-luciferase reporter, luminescence | inhibition, % at 5.5 µM | AID 920 | hit rate 0.35% among 200,000;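 active means inhibition above a set limit, the mean inhibition across all tested compounds plus 3 SD, cut at about 34% in these data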;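 further: 0% = IFN-gamma with DMSO and 100% = IFN-gamma with 300 µM nifuroxazide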
STAT3 inh = inhibitors of IL-6 induced STAT3 signaling. U3A cells, IL-6 STAT3-luciferase reporter, luminescence; host cell line lacks STAT1. inhibition, % at 5.5 µM. hit rate 0.89% among 190,000. AID 862;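 active means inhibition above the mean inhibition across all screened compounds plus 3 SD, cut at about 44% in these data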;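 further: 0% = DMSO only wells and 100% = 100 µM nifuroxazide control wells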
NF-kB expr up = compounds increasing NF-kB expression in human neuronal cells; NF-kB reporter expression; active compounds read high; fold change at 12.5 µM; hit rate 1.6% among 190,000; in the data active means fold change above about 3.3
APP 5'UTR act = activates APP 5'UTR luciferase reporter. SH-SY5Y APP 5'UTR luciferase reporter, luminescence; zero percent = DMSO vehicle wells. hit rate 1% among 190,000. activation, % at 2 µM. AID 1276;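 active means activation above a set limit, based on mean plus 3 SD of controls, cut at about 140% in these data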
Active calls of the source: *; / = not tested or not shown. Rows were chosen to be rich in hits. Some 5.1% of all compounds tested hit in one or more screens of this group.

SMILES	STAT3 activator	STAT1 act	STAT1 blocker	STAT3 inh	NF-kB expr up	APP 5'UTR act
COC(=O)c1ccc(/C=C/C(=O)c2ccc(OC)c(OC)c2)cc1	104	103	-3	-5	0.86	8
O=C(Cc1cccs1)Nc1nc2ccccc2s1	96	126	-29	9	4.2*	60
CCn1c2ccccc2c2cc(NC(=O)c3cc(OC)cc(OC)c3)ccc21	128	97	3	-33	4*	-95
O=C(CSC(=S)N1CCSCC1)c1ccccc1	80	137*	-40	30	6.2*	113
Cc1[nH]n(-c2ccc([N+](=O)[O-])cc2)c(=O)c1N=Nc1nc2ccccc2s1	163*	103	-3	-70	/	12
CCOc1ccc(NC(=O)COc2ccccc2)c([N+](=O)[O-])c1	90	148*	-52	20	4.1*	78
O=[N+]([O-])c1ccc(-c2cn(-c3ccccc3)c(=S)[nH]2)cc1	106	131*	-34	-7	1.1	40
CN(C(=O)COC(=O)CNC(=O)C12CC3CC(CC(C3)C1)C2)C1CCS(=O)(=O)C1 (configuration not stated)	106	98	2	-10	1.2	-14
COc1cnn(-c2ccc(C)cc2)c(=O)c1Cl	97	141*	-43	4	2	24
O=C(Nc1ccc2nn(-c3ccccc3)nc2c1)c1ccco1	94	132*	-34	9	2.3	81
Nc1c(-c2ccc(Cl)cc2)nnn1-c1ccccc1	99	132*	-35	6	3	89
CCOC(=O)c1c(NC(=O)CSc2nnnn2C)sc(CC)c1C	102	99	0	3	1.3	12
Cc1cccc(C(=O)OC(C)CN2CCOCC2)c1 (configuration not stated)	104	112	-12	4	1.5	-14
COc1cc(CO)ccc1OCC(=O)Nc1ccc(Br)cc1	133*	113	-18	-34	1.8	33
COc1ccc(/C=N/NC(=O)c2cccc(OC(F)(F)C(F)F)c2)cc1O	99	96	4	4	1	8
CCOC(=O)c1csc(Nc2nc3ccc(F)cc3s2)n1	96	118	-19	10	1.2	15
O/N=C/c1ccn(-c2ccc(Br)cc2)c1	102	131*	-34	0	2	57
Oc1cccc2ccc(/C=C/c3c(F)cccc3Cl)nc12	120	97	0	-19	5.4*	136*
CNCC(=O)N(CC(C)C)c1c(N)n(CC(C)C)c(=O)[nH]c1=O	102	95	4	0	0.88	-3
Cc1cccc(NC(=O)Nc2ccc(C)c(C)c2)n1	135*	129*	-31	-33	2.1	2
c1ccc(OCCOc2ncnc3ccccc23)cc1	98	133*	-34	6	2.5	29
O=C(CCNc1ccc(Cl)cc1)c1cccs1	110	130*	-34	-8	2.1	4
CCOc1cc(/C=C2/NC(=O)N(Cc3ccccc3F)C2=O)ccc1O	87	104	-11	18	5.9*	-25
CC(=O)c1ccc(Nc2ncnc3c2oc2ccccc23)cc1	86	161*	-67	21	2.5	21
NS(=O)(=O)c1ccc(NC(=O)COC(=O)c2ccc3c(c2)OCCO3)cc1	104	98	1	-3	1.1	15
SMILES	STAT3 activator	STAT1 act	STAT1 blocker	STAT3 inh	NF-kB expr up	APP 5'UTR act
CC(=O)c1ccc(NC(=S)N2CCCC(CO)C2)cc1 (configuration not stated)	91	114	-15	15	2.4	25
Oc1ccc(-c2nnc(SCC3CCCCC3)o2)cc1	98	119	-21	12	4.9*	111
Cn1ccnc1SCC(=O)Nc1cc(S(=O)(=O)N2CCOCC2)ccc1Cl	102	104	-4	3	0.89	-7
Cc1ccccc1-n1c(SC/C(O)=C(\C#N)c2nc3ccccc3[nH]2)nnc1-c1ccncc1	133*	90	9	-35	0.56	-9
Cc1ccc(NC(=O)NNC(=O)c2ccccc2)cc1	102	104	-6	1	1.3	-1
COc1ccc(C(=O)c2cc3cccc(OC)c3o2)cc1	86	150*	-59	21	4.2*	99
COC(=O)c1[nH]c2ccc(C)cc2c1NC(=O)CN1CCN(c2ccccc2)CC1	73	88	13	37	0.54	3
Cc1c(C(=O)N/N=C/c2ccncc2)no[n+]1[O-]	98	98	1	10	0.9	-31
C=CCNC(=O)c1onc(CSc2cc(C)ccc2C)c1C(=O)O	115	101	-1	-18	1	9
O=C(CSCCO)Nc1ccc([N+](=O)[O-])cc1	108	92	8	-1	1.2	-6
O=c1cc(O)c(-c2ccccc2Cl)c(Cl)[nH]1	99	97	3	6	0.96	-2
O=C(CCn1ccnc1)Nc1nc2ccccc2[nH]1	106	109	-10	-5	1.3	-11
COc1ccccc1-c1nc(NC(C)=O)n[nH]1	159*	89	12	-65	1.1	0
CCNC(=O)COC(=O)c1csc2c1CCCC2	98	91	10	3	0.96	1
CC(C)C(=O)Nc1cccc(NC(=O)c2cc3ccccc3o2)c1	94	130*	-31	10	1.5	36
CCN1C/C(=C/c2ccc(N3CCOCC3)cc2)C(=O)/C(=C/c2ccc(N3CCOCC3)cc2)C1	111	103	-3	-6	5.3*	-7
O=C1c2ccccc2C(=O)N1CCc1c[nH]c2ccc(O)cc12	77	132*	-37	30	1.9	14
CC1(C)CC(=O)C(N=Nc2ccc(-c3ccccc3)cc2)=C(O)C1	91	105	-4	16	2.3	137*
CCc1cccc(CC)c1NC(=S)N1CCn2cccc2C1c1cccnc1 (configuration not stated)	90	86	15	11	0.86	4
Cc1oc2ccc(NS(=O)(=O)c3ccc(C(C)(C)C)cc3)cc2c1C(=O)Nc1ccccc1	106	98	3	5	1.1	2
Cc1ccc(/C=N/n2c(-c3cccs3)n[nH]c2=S)cc1	82	98	3	24	4.1*	5
CCC(=O)N1N=C(c2ccc(NS(C)(=O)=O)cc2)CC1c1ccc(N(C)C)cc1 (configuration not stated)	111	129*	-34	-6	2	24
COc1ccc(C(=O)Nn2c(SCC(=O)c3ccccc3)nc3ccccc3c2=O)cc1	86	105	-6	20	0.73	155*
O=C(CSc1nnc(-c2cccs2)o1)c1cccs1	102	141*	-45	0	2.8	100
Cc1ccc(SCC(=O)Nc2cccc(-c3nnc(-c4ccco4)o3)c2)cc1	100	134*	-38	5	1.6	56
